{"data": "Published values gathered from unrelated publications", "target": "Testis-specific serine/threonine-protein kinase 1 (TSSK1B, Homo sapiens, UniProt Q9BXA7)", "Sequence (Q9BXA7 1-367, as in one of the studies)": "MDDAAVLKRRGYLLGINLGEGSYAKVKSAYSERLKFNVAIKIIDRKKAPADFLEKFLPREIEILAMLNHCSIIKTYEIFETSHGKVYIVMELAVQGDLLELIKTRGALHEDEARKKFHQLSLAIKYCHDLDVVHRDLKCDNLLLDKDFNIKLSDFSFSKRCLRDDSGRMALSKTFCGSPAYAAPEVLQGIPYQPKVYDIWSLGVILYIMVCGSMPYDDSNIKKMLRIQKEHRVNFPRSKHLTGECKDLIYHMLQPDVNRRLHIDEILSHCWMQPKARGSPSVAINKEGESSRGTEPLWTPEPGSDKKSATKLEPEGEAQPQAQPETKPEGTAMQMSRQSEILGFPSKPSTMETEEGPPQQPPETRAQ"}
{"Compound": "CC(C)(C)c1cc(C=C(C#N)C#N)cc(Br)c1O", "effect on": "enzyme activity", "action": "inhibitor", "tested at": "0.5 µM", "measurement": "remaining activity", "result": "95.6%"}
{"Compound": "Nc1ncc(-c2nc(N3CCOCC3)nc(N3CCOCC3)n2)c(C(F)F)n1", "effect on": "binding", "technique": "competition with immobilised ligand", "tested at": "10 µM", "measurement": "remaining binding", "result": "100%"}
{"Compound": "Cn1cc(-c2cc(F)cc(N3CCn4c(cc5c4CCCC5)C3=O)c2CO)cc(Nc2ccc(N3CCN(C4COC4)CC3)cn2)c1=O", "effect on": "enzyme activity", "action": "inhibitor", "tested at": "0.1 µM", "measurement": "inhibition", "result": "9%"}
{"Compound": "Cc1nn(C)cc1-c1nc2c(N3CCN(Cc4ccc(Cl)cc4)CC3)c(Cl)cnc2[nH]1", "effect on": "binding", "technique": "competition with immobilised ligand", "tested at": "1 µM", "measurement": "remaining binding", "result": "100%"}
{"Compound": "Cn1cncc1[C@@](O)(COc1ccc(C#N)cc1-c1ccc(OC(F)(F)F)cc1)c1ccc(C#N)cc1", "effect on": "cell-free assay", "technique": "competition with immobilised ligand", "tested at": "1 µM", "measurement": "remaining binding", "result": "70%"}
{"Compound": "COc1cc(Nc2ncc(F)c(Nc3ccc4c(n3)NC(=O)C(C)(C)O4)n2)cc(OC)c1OC", "effect on": "binding", "tested at": "10 µM", "measurement": "inhibition", "result": "97%"}
{"Compound": "N#CC1(c2ccccn2)CCN(Cc2cc(C(=O)O)c(=O)n3ccccc23)CC1", "effect on": "cell-free assay", "technique": "competition with immobilised ligand", "tested at": "1 µM", "measurement": "remaining binding", "result": "74%"}
{"Compound": "O=c1[nH]c2ccccc2n1C1CCN(Cc2ccc(-c3[nH]c4cc5ncnc5cc4nc3-c3ccccc3)cc2)CC1", "effect on": "cell-free assay", "tested at": "0.5 µM", "measurement": "remaining signal", "result": "96.5%"}
{"Compound": "COc1ncccc1-c1cnn2ccc(N3CCN(C(=O)OC(C)C)CC3)nc12", "effect on": "binding", "technique": "competition with immobilised ligand", "tested at": "1 µM", "measurement": "remaining binding", "result": "54%"}
{"Compound": "Cn1cc(-c2cccc(N3CCc4c(sc5c4CC(C)(C)C5)C3=O)c2CO)cc(Nc2ccncn2)c1=O", "effect on": "enzyme activity", "action": "inhibitor", "tested at": "1 µM", "measurement": "inhibition", "result": "5%"}
